Experimental data as given in paper PMC3372638 (Journal of Molecular Biology, 2012).
Numbering of substitutions follows the chain as printed. Each block holds one molecule with its values, some of them ahead of it.

How the values were obtained:
HsP5CDH [1] = molecular target: T1, HsP5CDH (Homo sapiens, UniProt P30038, S352A); assay: isothermal titration calorimetry; assay type: binding
T1 sequence (P30038 18-563 S352A): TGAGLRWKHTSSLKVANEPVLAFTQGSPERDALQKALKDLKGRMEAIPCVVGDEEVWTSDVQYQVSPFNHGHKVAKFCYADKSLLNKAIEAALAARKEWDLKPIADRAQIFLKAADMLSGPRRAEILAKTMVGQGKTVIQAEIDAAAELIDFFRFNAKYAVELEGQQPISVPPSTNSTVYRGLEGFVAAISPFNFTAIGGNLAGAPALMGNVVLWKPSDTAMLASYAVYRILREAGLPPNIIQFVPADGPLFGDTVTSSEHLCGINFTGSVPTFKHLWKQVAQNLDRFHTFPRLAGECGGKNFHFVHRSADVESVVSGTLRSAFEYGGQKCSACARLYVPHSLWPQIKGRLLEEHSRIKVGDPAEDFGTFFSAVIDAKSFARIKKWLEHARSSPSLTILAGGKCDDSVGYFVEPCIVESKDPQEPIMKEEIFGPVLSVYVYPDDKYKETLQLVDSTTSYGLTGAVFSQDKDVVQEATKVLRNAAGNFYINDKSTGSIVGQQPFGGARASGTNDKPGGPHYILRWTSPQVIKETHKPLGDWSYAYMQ
How it was run: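 Site-directed S352A mutant of His-tagged human P5CDH was expressed in E. coli BL21(DE3)pLysS and purified by Ni2+-affinity and anion exchange. It was dialysed into 50 mM Tris, 50 mM NaCl, 0.5 mM THP, 0.5 mM EDTA, 5 % glycerol, pH 8.0, with NAD+ in the dialysate and pH-matched. Titrated at 25 °C: 20 μl injections at 240-s intervals, 250 rpm, 4 μl pre-injection discarded. Fitted to a single-site binding model.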

HsP5CDH [2] = molecular target: T2, HsP5CDH (Homo sapiens, UniProt P30038); assay: isothermal titration calorimetry; assay type: binding
T2 sequence (P30038 18-563): T1 sequence (P30038 18-563 S352A) with A335S
How it was run: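 His-tagged human P5CDH was expressed in E. coli BL21(DE3)pLysS and purified by Ni2+-affinity then anion exchange. It was dialysed into 50 mM Tris, 50 mM NaCl, 0.5 mM THP, 0.5 mM EDTA, 5 % glycerol, pH 8.0, with NAD+ dissolved in the dialysate and pH-matched. Run at 25 °C: 20 μl NAD+ injections every 240 s, 250 rpm, 4 μl pre-injection discarded. Three titrations (30, 34, 47 μM protein) were fitted globally to a single-site model.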

AUC = molecular target: the molecule itself; assay: AUC
crystal structure = molecular target: the molecule itself; assay: crystal structure

- Kd (HsP5CDH [1]): 10 µM
- Kd (HsP5CDH [2]): 15 µM
Molecule: NC(=O)c1ccc[n+]([C@@H]2O[C@H](COP(=O)(O)OP(=O)(O)OC[C@H]3O[C@@H](n4cnc5c(N)ncnc54)[C@H](O)[C@@H]3O)[C@@H](O)[C@H]2O)c1 [NAD^+]

B1: human Δ1-pyrroline-5-carboxylate dehydrogenase (enzyme, UniProt P30038-1 18-563, looked up)
chain: T1 sequence (P30038 18-563 S352A) with A335S
- stoichiometry N (AUC): 2

B2: human Δ1-pyrroline-5-carboxylate dehydrogenase with Ser352 mutated to Leu (enzyme, UniProt P30038-1 18-563, looked up)
chain: T1 sequence (P30038 18-563 S352A) with A335L
- binding result (crystal structure): binds

B3: human Δ1-pyrroline-5-carboxylate dehydrogenase with Ser352 mutated to Ala (enzyme, UniProt P30038-1 18-563, looked up)
chain: T1 sequence (P30038 18-563 S352A)
- binding result (crystal structure): binds
